In ChEMBL document CHEMBL4251593, “Nontoxic combretafuranone analogues with high in vitro antibacterial activity” (Eur J Med Chem, 2018) one finds MIC95 and IC50 data, which are given here for five compounds.

Converted amounts (≈) assume the structure as drawn.

Experiment [1] concerns Staphylococcus aureus. The experiment is described as follows: Antibacterial activity against methicillin-resistant Staphylococcus aureus HK5996/08 clinical isolate after 48 hrs by microdilution assay. In kind it is functional. The following applies: HK5996/08, 48 h. For orientation: Broth dilution looks for growth in wells or tubes with falling amounts of substance.
Experiment [2] concerns Pseudomonas aeruginosa. Briefly: Antibacterial activity against Pseudomonas aeruginosa ATCC 9027 after 48 hrs by microdilution assay. The following applies: ATCC 9027, 48 h. Format: functional. Put shortly:
(§1)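 Broth microdilution in Mueller-Hinton medium buffered to pH 7.4 (±0.2), with DMSO as diluent at no more than 2% final. Compounds were tested as 2-fold serial dilutions from 2000 to 0.488 µmol/l. The inoculum was 0.5 McFarland (1.5×10^8 cfu/ml). Plates were held at 37 °C and read visually at 24 and 48 h. MIC was taken as 95% growth inhibition versus control, determined twice in duplicate.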

Experiment [3] deals with Klebsiella pneumoniae. Briefly: Antibacterial activity against Klebsiella pneumoniae HK11750/08 clinical isolate after 48 hrs by microdilution assay. In kind it is functional. The settings on record: HK11750/08, 48 h.
In experiment [4] the test system is Staphylococcus epidermidis. The experiment is described as follows: Antibacterial activity against Staphylococcus epidermidis HK6966/08 clinical isolate after 48 hrs by microdilution assay. Format: functional. The settings on record: HK6966/08, 48 h.
The test system of experiment [5] is PC-3. The experiment is described as follows: Induction of apoptosis in human PC3 cells assessed as caspase 3/7 activity after 24 hrs by caspase-glo luminescent assay. The following applies: PC-3, 24 h. In kind it is cell-based. Put shortly: (§2)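 Cells were seeded at 500 per well in their growth media and exposed to 12 concentrations from 40 µM to 1 nM, delivered from DMSO, in triplicate. After 24 h, caspase-3/7 activity was read by Caspase-Glo luminescence. Data were normalized and ED50 was fitted by variable-slope nonlinear regression.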

In experiment [6] the test system is HepG2. Briefly: Induction of apoptosis in human HepG2 cells assessed as caspase 3/7 activity after 24 hrs by caspase-glo luminescent assay. The settings on record: HepG2, 24 h. In kind it is cell-based. An outline of the steps: as §2
Experiment [7] concerns Staphylococcus aureus. Briefly: Antibacterial activity against Staphylococcus aureus ATCC 6538 after 24 hrs by microdilution assay. The following applies: ATCC 6538, 24 h. In kind it is functional.
Experiment [8] concerns Klebsiella pneumoniae. Briefly: Antibacterial activity against Klebsiella pneumoniae HK11750/08 clinical isolate after 24 hrs by microdilution assay. In kind it is functional. The following applies: HK11750/08, 24 h.
Experiment [9] concerns HepG2. The experiment is described as follows: Cytotoxicity against human HepG2 cells assessed as reduction in cell viability after 48 hrs by ATPlite-based luminescent assay. The following applies: HepG2, 48 h. An outline of the steps:
(§3)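 Cells were grown […] with 10% FBS, glutamax, NEAA and pen/strep at 37 °C, 5% CO2. Media were DMEM for RPE-1, HepG2 and BJ (BJ plus 10 ng/ml bFGF), F-12K for PC3, and IMDM for K562/HL-60. Cells were seeded at 500 per well and dosed from DMSO at 12 concentrations, 40 µM to 1 nM, in triplicate. After 48 h, intracellular ATP was read by luminescence. ED50 was obtained by variable-slope nonlinear regression.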
(Cellular ATP, detected with luciferase, serves as a proxy for viable cell number.)

In experiment [10] the test system is Escherichia coli. Briefly: Antibacterial activity against Escherichia coli ATCC 8739 after 24 hrs by microdilution assay. In kind it is functional. The following applies: ATCC 8739, 24 h. An outline of the steps: as §1
Experiment [11] deals with HL-60. The experiment is described as follows: Induction of apoptosis in human HL60 cells assessed as caspase 3/7 activity after 24 hrs by caspase-glo luminescent assay. In kind it is cell-based. The following applies: HL-60, 24 h. An outline of the steps:
as §2

Experiment [12] has as its system Escherichia coli. Briefly: Antibacterial activity against Escherichia coli ATCC 8739 after 48 hrs by microdilution assay. The following applies: ATCC 8739, 48 h. In kind it is functional. An outline of the steps: as §1
Experiment [13] deals with Enterococcus sp. The experiment is described as follows: Antibacterial activity against Enterococcus sp. HK14365/08 clinical isolate after 24 hrs by microdilution assay. Format: functional. The settings on record: HK14365/08, 24 h.
Experiment [14] deals with Staphylococcus aureus. The experiment is described as follows: Antibacterial activity against methicillin-resistant Staphylococcus aureus HK5996/08 clinical isolate after 24 hrs by microdilution assay. Format: functional. The settings on record: HK5996/08, 24 h.
Experiment [15] relates to Klebsiella pneumoniae. The experiment is described as follows: Antibacterial activity against Klebsiella pneumoniae HK14368/08 clinical isolate after 24 hrs by microdilution assay. Format: functional. The settings on record: HK14368/08, 24 h.
The test system of experiment [16] is K562. Briefly: Cytotoxicity against human K562 cells assessed as reduction in cell viability after 48 hrs by ATPlite-based luminescent assay. The settings on record: K562, 48 h. An outline of the steps: as §3
Experiment [17] deals with TERT-RPE1. Briefly: Cytotoxicity against human RPE1 cells assessed as reduction in cell viability after 48 hrs by ATPlite-based luminescent assay. The following applies: RPE-1, 48 h. Put shortly:
as §3

The test system of the next experiment is MCF7. The experiment is described as follows: Cytotoxicity against human MCF7 cells assessed as reduction in cell viability after 48 hrs by ATPlite-based luminescent assay. The settings on record: MCF7, 48 h.
In experiment [18] the test system is Staphylococcus aureus. Briefly: Antibacterial activity against Staphylococcus aureus ATCC 6538 after 48 hrs by microdilution assay. In kind it is functional. The settings on record: ATCC 6538, 48 h.
Experiment [19] relates to Klebsiella pneumoniae. The experiment is described as follows: Antibacterial activity against Klebsiella pneumoniae HK14368/08 clinical isolate after 48 hrs by microdilution assay. Format: functional. The settings on record: HK14368/08, 48 h.
Experiment [20] deals with Pseudomonas aeruginosa. Briefly: Antibacterial activity against Pseudomonas aeruginosa ATCC 9027 after 24 hrs by microdilution assay. In kind it is functional. The settings on record: ATCC 9027, 24 h. An outline of the steps:
as §1

Experiment [21] concerns Enterococcus sp. The experiment is described as follows: Antibacterial activity against Enterococcus sp. HK14365/08 clinical isolate after 48 hrs by microdilution assay. Format: functional. The following applies: HK14365/08, 48 h.
Experiment [22] deals with K562. The experiment is described as follows: Induction of apoptosis in human K562 cells assessed as caspase 3/7 activity after 24 hrs by caspase-glo luminescent assay. Format: cell-based. The settings on record: K562, 24 h. Put shortly:
as §2

Another experiment deals with BJ. The experiment is described as follows: Cytotoxicity against human BJ cells assessed as reduction in cell viability after 48 hrs by ATPlite-based luminescent assay. An outline of the steps:
as §3

Experiment [23] concerns TERT-RPE1. Briefly: Induction of apoptosis in human RPE1 cells assessed as caspase 3/7 activity after 24 hrs by caspase-glo luminescent assay. The following applies: RPE-1, 24 h. In kind it is cell-based. An outline of the steps: as §2
Experiment [24] concerns PC-3. The experiment is described as follows: Cytotoxicity against human PC3 cells assessed as reduction in cell viability after 48 hrs by ATPlite-based luminescent assay. The settings on record: PC-3, 48 h. Put shortly: as §3
The test system of experiment [25] is Staphylococcus epidermidis. Briefly: Antibacterial activity against Staphylococcus epidermidis HK6966/08 clinical isolate after 24 hrs by microdilution assay. In kind it is functional. The settings on record: HK6966/08, 24 h.
Experiment [26] deals with HL-60. Briefly: Cytotoxicity against human HL60 cells assessed as reduction in cell viability after 48 hrs by ATPlite-based luminescent assay. The following applies: HL-60, 48 h. An outline of the steps:
as §3

For the compound `COc1ccc(C2=C(c3ccc(S(C)(=O)=O)cc3)COC2=O)cc1`, the MIC95 (against Staphylococcus aureus [1]; with Pseudomonas aeruginosa [2]; in the experiment with Klebsiella pneumoniae [3]; in [4]; in the experiment on Staphylococcus aureus [7]; in the experiment on Klebsiella pneumoniae [8]) was above 500 µM throughout. Besides, the MIC95 in the experiment on Escherichia coli [10], against Escherichia coli [12], with Enterococcus sp. [13], against Staphylococcus aureus [14], in the experiment on Klebsiella pneumoniae [15] and against Staphylococcus aureus [18] was above 500 µM in each case. For the same compound, the MIC95 (against Klebsiella pneumoniae [19]; in the experiment with Pseudomonas aeruginosa [20]; against Enterococcus sp. [21]; in [25]) was above 500 µM each time. For the same compound, the 50% inhibitory concentration (IC50) with PC-3 [5], in the experiment with HepG2 [6], in the experiment on HepG2 [9], in the experiment with HL-60 [11], in the experiment on K562 [16] and in the experiment on TERT-RPE1 [17] was above 40 µM throughout. In addition, the IC50 in the experiment on MCF7, with K562 [22], in the experiment on BJ, with TERT-RPE1 [23], with PC-3 [24] and in the experiment on HL-60 [26] was above 40 µM each time.

In the case of `COc1ccc(C2=C(c3ccc(Br)cc3)C(=O)OC2)cc1`, the MIC95 (against Staphylococcus aureus [1]; against Pseudomonas aeruginosa [2]; against Klebsiella pneumoniae [3]; in experiment [4]; in the experiment on Staphylococcus aureus [7]; against Klebsiella pneumoniae [8]) was above 1000 µM each time. The MIC95 in the experiment on Escherichia coli [10], against Escherichia coli [12], in the experiment on Enterococcus sp. [13], in the experiment with Staphylococcus aureus [14], in the experiment on Klebsiella pneumoniae [15] and against Staphylococcus aureus [18] was above 1000 µM in each case. Besides, the MIC95 in the experiment on Klebsiella pneumoniae [19] is above 1000 µM; against Pseudomonas aeruginosa [20], above 1000 µM; against Enterococcus sp. [21] it was above 1000 µM; in experiment [25] it was 1000 µM (≈ 345 µg/mL). Moreover, the IC50 (commonly the point on the concentration scale where inhibition reaches its midpoint) with PC-3 [5] is above 40 µM; with HepG2 [6] it was above 40 µM; with HepG2 [9] it was above 40 µM; in the experiment with HL-60 [11] it was 2.18 µM; with K562 [16], 0.53 µM; in the experiment on TERT-RPE1 [17], 3.35 µM. For the same compound, the IC50 in the experiment on MCF7 is 14.3 µM; in the experiment with K562 [22] it was above 40 µM; in the experiment with BJ, above 40 µM; in the experiment with TERT-RPE1 [23], 56.4 µM; in the experiment on PC-3 [24] it was above 40 µM; in the experiment with HL-60 [26], 0.83 µM.

For the compound `Cc1ccc(C2=C(c3ccc(Cl)cc3Cl)C(=O)OC2)cc1`, the IC50 with PC-3 [5] was above 40 µM; in the experiment with HepG2 [6] it was above 40 µM; in the experiment with HepG2 [9], above 40 µM; in the experiment with HL-60 [11] it was 0.44 µM; with K562 [16] it was 0.19 µM; with TERT-RPE1 [17] it was 0.91 µM. Besides, the IC50 in the experiment on MCF7 was 23.9 µM; in the experiment on K562 [22], above 40 µM; with BJ, above 40 µM; in the experiment with TERT-RPE1 [23] it was 10.1 µM; with PC-3 [24], above 40 µM; in the experiment with HL-60 [26], 0.27 µM.

As for `COc1cc(C2=C(c3ccc4c(c3)OCO4)C(=O)OC2)cc(OC)c1OC`, the IC50 with PC-3 [5], in the experiment on HepG2 [6], in the experiment with HepG2 [9], with HL-60 [11], in the experiment on K562 [16] and in the experiment on TERT-RPE1 [17] was above 40 µM each time. For the same compound, the IC50 in the experiment on MCF7, in the experiment with K562 [22], in the experiment with BJ, in the experiment with TERT-RPE1 [23], in the experiment on PC-3 [24] and with HL-60 [26] was above 40 µM in each case.

For `O=C1OCC(c2ccc(O)cc2)=C1c1ccc(Br)cc1`, the IC50 in the experiment with PC-3 [5], in the experiment with HepG2 [6], in the experiment on HepG2 [9], in the experiment on HL-60 [11], in the experiment on K562 [16] and in the experiment on TERT-RPE1 [17] was above 40 µM in each case. For the same compound, the IC50 in the experiment with MCF7, in the experiment with K562 [22], in the experiment with BJ, with TERT-RPE1 [23], in the experiment on PC-3 [24] and in the experiment with HL-60 [26] was above 40 µM throughout.
